Screening data (PubChem BioAssay)
Most compounds without a hit are left out; they make up all but 1.8% or so of the library.
STEP block: blocks human striatal-enriched tyrosine phosphatase; recombinant STEP, OMFP fluorogenic substrate, fluorescence; inhibition, % at 20 µM; AID 588621; 360,000 tested, 0.25% active; P54829;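 active = inhibition at 20 µM, scaled per plate between control wells, above about 37%, limit read from the data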
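material = STEP tyrosine phosphatase | reagent = fluorogenic phosphatase substrate OMFP at 25 µM final | doses = single compound dose of 20 µM, 1% DMSO final | schedule = 20 min reaction, room temperature, in the dark | measured by = fluorescence, 480/540 nm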
DNMT1 inh: DNMT1 (human) enzyme inhibition. inhibition (reported as % activation of signal), % at 10 µM. AID 588458. 360,000 tested, 0.83% active. P26358. DNMT1 molecular beacon, Hinp1I cleavage, fluorescence; in the data active = inhibition above about 50%
Scp-1 inhibitor: inhibitors of human Scp-1 phosphatase. Q9GZU7. Recombinant Scp1, phosphopeptide, malachite green phosphate absorbance. inhibition, % at 20 µM. 340,000 tested, 0.88% active. AID 493091;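 active = inhibition above about 50% at 20 µM, limit read from the data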
Target sequence (Q9GZU7 76-261 limits assumed): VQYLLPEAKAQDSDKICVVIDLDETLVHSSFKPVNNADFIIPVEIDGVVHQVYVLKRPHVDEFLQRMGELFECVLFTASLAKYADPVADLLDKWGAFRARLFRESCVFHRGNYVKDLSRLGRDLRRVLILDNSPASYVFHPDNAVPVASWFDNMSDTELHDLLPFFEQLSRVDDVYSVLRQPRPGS
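Test system: SCP-1 catalytic domain; Buffer or medium: Acidic Tris acetate buffer with magnesium and detergent; Also added: Phosphorylated 17-residue peptide substrate; Compound: single 20 µM dose, 1% DMSO; Schedule: enzyme reaction 45 min at room temperature, colour 5 min, stabilisation 30 min; Signal: Phosphate-binding colour reagent, absorbance read at 630 nm.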
LMPTP block: blocks human LMPTP phosphatase; P24666; recombinant LMPTP-A, OMFP fluorogenic substrate, fluorescence intensity; inhibition, % at 20 µM; 360,000 tested, 0.22% active;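 active = compounds that cut the enzyme signal by at least half of the control window in the single-dose screen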
Target sequence (P24666 whole entry, looked up): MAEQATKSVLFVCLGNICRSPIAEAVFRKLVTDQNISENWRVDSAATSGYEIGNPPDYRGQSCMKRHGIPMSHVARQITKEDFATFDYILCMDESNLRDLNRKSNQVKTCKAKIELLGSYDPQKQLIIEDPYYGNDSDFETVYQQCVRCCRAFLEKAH
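Test system: LMPTP-A, protein tyrosine phosphatase of low molecular weight; Input: 0.625 nM enzyme; Incubation: 50 min dark incubation at room temperature; Signal: endpoint fluorescence intensity from OMFP dephosphorylation; Read-out basis: % inhibition versus control wells.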
SUMO1-SIM PPI: SUMO1-SIM interaction modulation. SUMO1 binding to a labelled peptide, TR-FRET, 1 h. inhibition, % at 20 µM. 360,000 tested, 0.33% active. AID 602429; in the data active = inhibition above about 37%
Target sequence (P63165 whole entry, looked up): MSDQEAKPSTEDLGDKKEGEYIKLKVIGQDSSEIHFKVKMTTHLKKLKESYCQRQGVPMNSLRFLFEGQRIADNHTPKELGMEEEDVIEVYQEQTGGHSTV
Scp1 confirm: confirmation of human Scp-1 phosphatase inhibitors; inhibition, % at 20 µM; shares compounds with Scp-1 inhibitor; AID 540281; recombinant SCP-1 catalytic domain, phosphate release, malachite green absorbance; 2,500 tested, 61% active
Scp-1 MG ctr: interferes with malachite green readout, flagging false Scp-1 hits. shares compounds with Scp-1 inhibitor. Colorimetric interference counterscreen, malachite green absorbance 630 nm. apparent inhibition (interference), % at 20 µM. 2,500 tested, under 10 active;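 note: compounds added after enzyme reaction finished so only phosphate colour detection is probed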
Scp-1 Tm shift: Scp-1 (human) binding by thermal shift | 1,500 tested, 25% active | shares compounds with Scp-1 inhibitor | Recombinant SCP1, Sypro Orange thermal shift Tm | thermal shift relative to vanadate control, % at 40 µM;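 active = substances whose mean melting-temperature shift, as a percentage of the reference inhibitor's shift, reaches about 5.3%, limit read from the data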
Each line names hits and unclear results; the compound was inactive in the other large screens (follow-up assays come after a bar, where shown).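 Rule for the calls, unless noted: active = inhibition of at least 30% at 20 µM; inactive = the rest.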

CCOC(=O)C1CCN(C(=O)c2cc(COc3ccc(OC)c4ccccc34)on2)CC1	none
CCOc1ccc(NC(=O)CN(C)C(=O)c2ccc(N3CCCC3)c([N+](=O)[O-])c2)cc1OCC	Scp-1 inhibitor 52.7 | Scp1 confirm inactive | Scp-1 MG ctr inactive
Cc1ccc(SCCc2cc[n+](CC(=O)c3ccccc3)cc2)cc1	none
CN(C)S(=O)(=O)c1ccc(Cl)c(NC(=O)COC(=O)/C=C/c2ccco2)c1	Scp-1 inhibitor 69 | Scp1 confirm 46 | Scp-1 MG ctr inactive | Scp-1 Tm shift inactive
CCOC(=O)c1cccc(NC(=O)Cn2cc3c(n2)CCC(C)C3)c1 (configuration not stated)	Scp-1 inhibitor 67.5 | Scp1 confirm inactive | Scp-1 MG ctr inactive
N#CC1C(=N)Cc2ccccc2-c2ccccc21 (configuration not stated)	none
CC(C)NC(=O)C1(C)CN(S(C)(=O)=O)CC(=O)N1CCCn1ccnc1 (configuration not stated)	none (no result: STEP block, DNMT1 inh, Scp-1 inhibitor)
CC1(c2nnnn2-c2ccc3c(c2)OCCO3)CCC(=O)N1C1CCN(Cc2ccccc2)CC1 (configuration not stated)	none (no result: STEP block, DNMT1 inh, Scp-1 inhibitor)
Cc1ccc(-n2c(SCC(=O)N3CCCCC3)nc(O)c(Cc3ccccc3)c2=O)cc1	none
CC1(C)Cc2c(sc(NC(=O)C(C)(C)C)c2C#N)C(C)(C)N1	none
CCCN(CC(=O)Nc1ccccc1C)C(=O)C1CC(=O)N(Cc2ccccc2)C1 (configuration not stated)	none | Scp1 confirm inactive | Scp-1 MG ctr inactive
Cn1c(N)c(C(=O)CN2CCN(S(=O)(=O)c3ccccc3C#N)CC2)c(=O)n(C)c1=O	none (no result: Scp-1 inhibitor)
O=C(/C=C/c1ccco1)NC1CCCC1	none
O=C(NC1CCSC1=O)c1cccc(C(=O)NC2CCSC2=O)c1 (configuration not stated)	Scp-1 inhibitor 95 | Scp1 confirm 65 | Scp-1 MG ctr inactive | Scp-1 Tm shift inactive
CCCCC1=CC2=C(c3ccco3)C(=O)C(C)(OC(=O)c3ccc(OC)cc3)C(=O)C2=CN1Cc1ccc2c(c1)OCO2 (configuration not stated)	Scp-1 inhibitor 63 | Scp1 confirm inactive | Scp-1 MG ctr inactive
O=C(NNC(=O)c1ccc2ccccc2c1)c1ccc(Cl)c(Cl)c1	Scp-1 inhibitor 63.8 | Scp1 confirm 58.2 | Scp-1 MG ctr inactive | Scp-1 Tm shift inactive
Cc1noc(C)c1NC(=O)N(C)C[C@@H]1OCc2cn(nn2)CCCC(=O)N([C@H](C)CO)C[C@H]1C	none (no result: Scp-1 inhibitor)
CCC(C)(C)n1nnnc1C(c1ccc(C)cc1)N(Cc1ccco1)Cc1cccs1 (configuration not stated)	Scp-1 inhibitor 107 | Scp1 confirm inactive | Scp-1 MG ctr inactive
COc1cccc(NS(=O)(=O)c2cc3c(cc2C)N(C(C)=O)CCO3)c1	Scp-1 inhibitor 87.3 | Scp1 confirm inactive | Scp-1 MG ctr inactive
Fc1ccccc1NC(=S)Nn1cnnc1	none
COC(=O)CN1C(=O)N/C(=C/c2ccc(OC)cc2)C1=O	none
CCOc1ccccc1CN1CCNC(=O)C1CC(=O)NCc1cc(C)n(C)n1 (configuration not stated)	none
COC(=O)[C@@]1(Cc2ccc(OC)cc2)[C@H]2c3cc(C(=O)N4CCCC4)n(Cc4cc(C)n(C)n4)c3C[C@H]2CN1C(=O)c1ccccc1	none (no result: STEP block, DNMT1 inh, Scp-1 inhibitor)
CCCCn1c2c(c(=N)c3c1CCC3)CCC2	Scp-1 inhibitor 93.8 | Scp1 confirm inactive | Scp-1 MG ctr inactive
O=C(N=Nc1c(O)[nH]c2ccccc12)c1cccc(S(=O)(=O)N2CCCCC2)c1	none
CCOc1ccc(-c2nnn(CC(=O)NCc3ccccc3)n2)cc1	Scp-1 inhibitor 57 | Scp1 confirm inactive | Scp-1 MG ctr inactive
CC1=NNC(=O)C1CCC(=O)N/N=C(\C)c1ccccc1 (configuration not stated)	none | Scp1 confirm inactive | Scp-1 MG ctr inactive
COc1cc(/C=C/c2[nH]c(=O)[nH]c(=O)c2[N+](=O)[O-])ccc1OCCC(C)C	Scp-1 inhibitor 62.6 | Scp1 confirm 71.2 | Scp-1 MG ctr inactive | Scp-1 Tm shift inactive
N#Cc1c(N)n(C2CCCCC2)c2nc3ccccc3nc12	none
O=C(NCc1ccccc1Cl)c1ccc2nc[nH]c2c1	none
COc1ccc(-c2noc(CCC(=O)N3CCN(c4ccccc4Br)CC3)n2)cc1	Scp-1 inhibitor 53.6 | Scp1 confirm inactive | Scp-1 MG ctr inactive
COc1ccc(OCc2cc(C(=O)NC(C)c3csc(C)n3)no2)c(Cl)c1 (configuration not stated)	none
O=C1NC[C@@H](CCCCN2CCN(CCC3CCCCC3)C(=O)C2=O)N(Cc2ccccc2)C1=O	none (no result: STEP block, DNMT1 inh, Scp-1 inhibitor)
COc1ccccc1C(C)Nc1nc(-c2cccnc2)nc2ccccc12 (configuration not stated)	Scp-1 inhibitor 61 | Scp1 confirm inactive | Scp-1 MG ctr inactive
CC(=C/C(=O)O)/C=C/c1ccc(Cl)o1	DNMT1 inh 106, Scp-1 inhibitor 61 | Scp1 confirm 54 | Scp-1 MG ctr inactive | Scp-1 Tm shift inactive
COc1ccc(CNC(=O)c2cn(Cc3ccccc3OC)c(=O)s2)cc1	none (no result: Scp-1 inhibitor)
COc1ccc(N2CC(NS(=O)(=O)c3ccc(F)cc3)CC2=O)cc1 (configuration not stated)	none | Scp1 confirm inactive | Scp-1 MG ctr inactive
N#Cc1ccc(COC(=O)CN2C(=O)NC3(CCCC3)C2=O)cc1	none
O=C(O)CNC(=O)CC1S/C(=N/N=C2/NC(=O)CS2)NC1=O (configuration not stated)	Scp-1 inhibitor 72 | Scp1 confirm 69 | Scp-1 MG ctr inactive | Scp-1 Tm shift inactive
CCOC(=O)Nc1cc(OC)cc2ccc(C)nc12	none (no result: Scp-1 inhibitor)
CC1=NC(C(F)(F)F)(C(F)(F)F)C(C#N)=C(C)N1	Scp-1 inhibitor 56 | Scp1 confirm inactive | Scp-1 MG ctr inactive
Clc1ccc2c(N/N=C/c3cccnc3)ccnc2c1	none
COC(=O)C1CCN(C(=O)COC(=O)CNS(=O)(=O)c2ccc(SC)c([N+](=O)[O-])c2)CC1	Scp-1 inhibitor 74 | Scp1 confirm 43 | Scp-1 MG ctr inactive | Scp-1 Tm shift inactive
O=C(COC(=O)c1ccc(Cl)c(S(=O)(=O)N2CCCC2)c1)NCc1ccccc1	Scp-1 inhibitor 50 | Scp1 confirm 41 | Scp-1 MG ctr inactive | Scp-1 Tm shift inactive
